Reference: ChEMBL document CHEMBL2021905, “Structure-activity relationship of novel menaquinone-4 analogues: modification of the side chain affects their biological activities” (J Med Chem, 2012)

Assays:
[1] = system: MG-63; test: Prodrug conversion in human MG63 cells assessed as formation of MK-4 at 1 uM for 24 hrs by LC-APCI-MS/MS analysis; assay type: ADME, cell-based; conditions: mg-63, 24 h
Outline: (§1)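 MG-63 human osteosarcoma cells incubated with compound at a final 1.0 μM, 37 °C, 24 h. Cellular vitamin K compounds extracted with hexane. Converted menaquinone-4 and its epoxide quantified by LC-APCI-MS/MS. Three independent experiments; mean ± SD.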

[2] = target: T1, Nuclear receptor subfamily 1 group I member 2 (Homo sapiens, UniProt O75469); test: (§2) Induction of human SXR transcriptional activity expressed in human HepG2 cells coexpressing GAL4 at 5 X 10^-6 M after 48 hrs by luciferase reporter gene assay relative to vehicle-treated control; assay type: cell-based; conditions: hepg2, 48 h, 5 µM
T1 sequence (O75469 whole entry): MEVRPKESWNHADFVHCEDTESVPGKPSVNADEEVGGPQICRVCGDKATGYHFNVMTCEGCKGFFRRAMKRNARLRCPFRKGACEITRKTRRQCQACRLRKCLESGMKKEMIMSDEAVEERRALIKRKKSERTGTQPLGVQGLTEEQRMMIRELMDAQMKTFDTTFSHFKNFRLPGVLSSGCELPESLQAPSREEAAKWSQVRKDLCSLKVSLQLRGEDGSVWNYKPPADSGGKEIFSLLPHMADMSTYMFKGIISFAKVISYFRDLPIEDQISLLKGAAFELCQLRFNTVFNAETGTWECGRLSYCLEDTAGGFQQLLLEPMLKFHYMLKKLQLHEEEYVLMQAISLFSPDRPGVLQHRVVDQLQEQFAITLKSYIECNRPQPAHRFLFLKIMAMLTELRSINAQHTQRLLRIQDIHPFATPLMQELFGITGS
Outline: (§3)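 HepG2 cells (2 × 10^5 per well), maintained in Eagle's modified medium with 10% FCS and 1% each penicillin/streptomycin, transfected with pM-SXR (GAL4 fusion), pGVP2-GAL2 reporter and pRL-CMV. 24 h after transfection, treated in fresh medium with compound or ethanol vehicle for 48 h. Dual-luciferase read-out, firefly normalized to Renilla. Three independent experiments; mean ± SD.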

[3] = system: MG-63; test: Prodrug conversion in human MG63 cells assessed as formation of deuterium 1a-methyl-7a-((2E,6E,10E)-3,7,11,15-tetramethylhexadeca-2,6,10,14-tetraenyl)naphtho[2,3-b]oxirene-2,7(1aH,7aH)-dione at 1 uM for 24 hrs by LC-APCI-MS/MS analysis; assay type: ADME, cell-based; conditions: mg-63, 24 h; outline: as §1
[4] = system: MG-63; test: Prodrug conversion in human MG63 cells assessed as formation of deuterium 2-methyl-3-((2E,6E,10E)-3,7,11,15-tetramethylhexadeca-2,6,10,14-tetraenyl)naphthalene-1,4-dione at 1 uM for 24 hrs by LC-APCI-MS/MS analysis; assay type: ADME, cell-based; conditions: mg-63, 24 h; outline: as §1
[5] = target: T2, SXR (nuclear receptor subfamily 1 group I member 2) (Homo sapiens, UniProt O75469); test: as §2; assay type: cell-based; conditions: HepG2 cells expressing human SXR and GAL4, read-out: FC; outline: as §3
T2 sequence (O75469 whole entry): T1 sequence (O75469 whole entry)

Drug metabolism [1] | Activity [2] | Drug metabolism [3] | Drug metabolism [4] | fold induction at 48 h, 5 µM [5] | SMILES
Active | Active | Active | Active | – | [2H]c1c([2H])c([2H])c2c(c1[2H])C(=O)C(C/C=C(\C)CC/C=C(\C)CC/C=C(\C)CC/C=C/C)=C(C([2H])([2H])[2H])C2=O
Active | Active | Active | Active | – | [2H]c1c([2H])c([2H])c2c(c1[2H])C(=O)C(C/C=C/CC/C=C(\C)CC/C=C(\C)CCC=C(C)C)=C(C([2H])([2H])[2H])C2=O
Active | Active | Active | Active | – | [2H]c1c([2H])c([2H])c2c(c1[2H])C(=O)C(C/C=C(\C)CC/C=C/CC/C=C(\C)CCC=C(C)C)=C(C([2H])([2H])[2H])C2=O
– | Active | – | – | – | [2H]c1c([2H])c([2H])c2c(c1[2H])C(=O)C(C/C=C(\C)CCCC(C)CC/C=C(\C)CCC=C(C)C)=C(C([2H])([2H])[2H])C2=O (centres undefined)
Active | Active | Active | Active | – | [2H]c1c([2H])c([2H])c2c(c1[2H])C(=O)C(C/C=C(\C)CC/C=C(\C)CC/C=C/CCC=C(C)C)=C(C([2H])([2H])[2H])C2=O
Active | – | Active | Active | – | [2H]c1c([2H])c([2H])c2c(c1[2H])C(=O)C(C/C=C(\C)CC([2H])([2H])/C=C(/CC/C=C(\C)CCC=C(C)C)C([2H])([2H])[2H])=C(C([2H])([2H])[2H])C2=O
– | Not Active | – | – | – | [2H]c1c([2H])c([2H])c2c(c1[2H])C(=O)C(C/C=C(\C)CCCC(C)CCCC(C)CCCC(C)C)=C(C([2H])([2H])[2H])C2=O (centres undefined)
– | Not Active | – | – | – | [2H]c1c([2H])c([2H])c2c(c1[2H])C(=O)C(C/C=C(\C)CCCC(C)CCCC(C)CCC=C(C)C)=C(C([2H])([2H])[2H])C2=O (centres undefined)
– | Not Active | – | – | – | [2H]c1c([2H])c([2H])c2c(c1[2H])C(=O)C(CCC(C)CCCC(C)CCCC(C)CCCC(C)C)=C(C([2H])([2H])[2H])C2=O (centres undefined)
– | – | – | – | 7 | [2H]c1c([2H])c([2H])c2c(c1[2H])C(=O)C(C/C=C(\C)CC/C=C(\C)CC/C=C(\C)CCC=C(C)C)=C(C([2H])([2H])[2H])C2=O
